Sampled rows, rich in hits. Any-hit rate of the full collection: about 1.5%.
TbMetRS inhib – Trypanosoma brucei MetRS inhibition; purified T. brucei MetRS, ATP depletion, Kinase-Glo luminescence; inhibition, % at 11.9 µM; 360,000 compounds, 0.4% hits; AID 624268;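 active = inhibition above a per-plate cutoff of the control wells' mean inhibition plus 3 SD, cut at about 5.5% in these data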;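 note: 0% = DMSO wells median and 100% = median of wells with control inhibitor compound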
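Material: parasite MetRS enzyme / Replication: singlicate, one well per compound / Signal: luminescence of leftover ATP / Schedule: 2 h aminoacylation at 25 °C after 15 min preincubation / Medium: HEPES-MgCl2-KCl buffer plus DTT, spermine, BSA, pyrophosphatase / Doses: 11.9 µM single point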
procasp3 activ – activates human procaspase-3 | P42574 | recombinant procaspase-3 D3A, Ac-DEVD-pNA absorbance 405 nm | activation, % at 8.5 µM | 330,000 compounds, 0.11% hits | AID 463141;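 active = activation above the mean of all tested compounds plus 3 SD, cut at about 21% in these data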;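 note: 0% = DMSO alone and 100% = DMSO wells spiked with extra 5 µM PC-3 D3A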
Target sequence (P42574 whole entry D9A/D28A/D175A): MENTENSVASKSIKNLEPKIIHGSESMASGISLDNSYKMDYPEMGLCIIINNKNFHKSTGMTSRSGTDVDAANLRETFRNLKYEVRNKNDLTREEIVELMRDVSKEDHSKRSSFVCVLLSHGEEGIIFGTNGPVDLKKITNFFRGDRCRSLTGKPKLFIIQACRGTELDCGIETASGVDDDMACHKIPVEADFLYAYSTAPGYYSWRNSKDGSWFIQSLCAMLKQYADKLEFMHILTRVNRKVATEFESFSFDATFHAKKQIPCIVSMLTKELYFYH
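Compound: 8.5 µM single point, 0.8% DMSO / Material: Autoprocessing-dead procaspase-3 D3A mutant enzyme / Timing: 1 h preincubation plus 2 h reaction at 25 °C / Medium: Zinc-free HEPES/NaCl buffer with 0.01% Triton X-100 at pH 7.4 / Technique: 405 nm absorbance of p-nitroaniline, reads at 0 and 120 min / Repeats: one well per compound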
procasp7 counter – activates human procaspase-7, counter-screen for procaspase-3 activators. P55210. recombinant procaspase-7, Ac-DEVD-pNA absorbance 405 nm; D23A/D198A/D206A triple mutant, cannot self-cleave; scale: DMSO 0, 5 µM enzyme 100. activation, % at 8.5 µM. 330,000 compounds, 0.093% hits;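 active = percent activation above the screen-wide mean plus 3 SD, cut at about 25% in these data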
Target sequence (P55210 whole entry D23A/D198A/D206A): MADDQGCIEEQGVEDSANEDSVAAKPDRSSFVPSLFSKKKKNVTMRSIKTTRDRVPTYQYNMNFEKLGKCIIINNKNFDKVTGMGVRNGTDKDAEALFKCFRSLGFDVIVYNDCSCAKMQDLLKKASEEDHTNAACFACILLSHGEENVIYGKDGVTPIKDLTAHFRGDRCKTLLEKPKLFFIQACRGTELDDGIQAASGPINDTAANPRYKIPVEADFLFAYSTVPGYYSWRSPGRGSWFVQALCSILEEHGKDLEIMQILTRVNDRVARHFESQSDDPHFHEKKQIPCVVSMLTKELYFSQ
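signal = Epi-absorbance of released pNA at 405 nm, two timepoints | assay system = Uncleavable procaspase-7 mutant enzyme | reagent = Ac-DEVD-pNA substrate, 400 µM as added | times = 1 h enzyme–compound preincubation and 2 h substrate reaction, both 25 °C | benchmarks = low DMSO alone, high DMSO plus 5 µM PC-7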
MsrA inh – inhibitors of bovine MsrA. purified bovine MsrA, absorbance read-out. inhibition, % at 15.5 µM. 360,000 compounds, 0.75% hits;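 note: 0% = vehicle wells with enzyme and 100% = reference inhibitor wells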
bovine MsrA act – activates bovine MsrA enzyme. purified bovine MsrA, absorbance read-out. activation, % at 10.6 µM. 360,000 compounds, 0.3% hits. AID 602163; in the data active = activation above about 7.5%;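 note: 0% = vehicle and 100% = reference activator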
MsrA conf – confirmation of bovine MsrA inhibitors | shares compounds with MsrA inh | purified bovine MsrA, absorbance read-out | inhibition, % at 15.5 µM | 2,300 compounds, 41% hits | AID 651822;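 note: coupled to thioredoxin reductase with NADPH and selenocystamine and DMSO as substrate; 0% = vehicle only and 100% = full effect of reference inhibitor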
* = called active by the depositor; . = no result given. Cut-off read from the data, not from the text of the source, unless noted: active = inhibition above about 4.5%; inactive = the rest.

SMILES	TbMetRS inhib	procasp3 activ	procasp7 counter	MsrA inh	bovine MsrA act	MsrA conf
C=CCO[C@H]1CN(C(=O)OC)[C@@H](c2ccccc2Br)C[C@H]1OCC=C	.	.	.	0	.	.
CCC(C)Cn1cnc2c(Sc3c([N+](=O)[O-])ncn3C)nc(N)nc21 (centres undefined)	0	.	.	4.9*	-3	4.9*
CCN(CC)c1ccc(/C=N/NC(=O)c2cccc(S(=O)(=O)Nc3ccccc3OC)c2)cc1	-1	-7	-12	3	-3	.
COc1ccc(C(=O)N2CCC[C@H]2C(=O)N2CCC[C@@H]2C(=O)NCc2ccccc2)cc1F	.	.	.	0	.	.
O=C(Nc1nc2c(s1)CCCC2=O)c1cnccn1	0	9	19	4.7*	-4	3
COc1cc2cc(C(=O)N/N=C/c3ccc(F)cc3)[nH]c2cc1OC	0	5	6	4.8*	-4	6.0*
O=C(N/C=N/OCc1ccc(Cl)cc1Cl)NOCc1ncc(C(F)(F)F)cc1Cl	0	-2	17	15*	0	11*
COc1cc(/C=N/NC(=O)c2ccc(-n3cccc3)cc2)ccc1O	0	-3	-6	5.9*	-5	4.8*
CC(=O)c1c(C)[nH]c(C2=NNC(=NCc3ccccc3)SC2)c1C	-1	-3	-2	5.0*	-11	2
O=C1NC(=O)/C(=C\c2ccc(OCc3cccc(C(=O)O)c3)c(Cl)c2)N1	0	0	1	5.3*	-4	4
CC(c1nccs1)N(C)c1nc2nonc2nc1N(C)C (centres undefined)	-1	0	9	4.9*	-10	2
Cc1cc2c(c(=O)o1)[C@@]1(C(=O)N(C)c3ccccc31)C1=C(CCCC1=O)O2	.	.	.	0	.	.
Cc1ccc(S(=O)(=O)N(C)c2cccc3c2S(=O)(=O)N([C@H](C)c2ccccc2)C[C@@H](COCc2ccccc2)O3)cc1	.	.	.	1	.	.
Cc1nn(CCC(N)=S)c2nc(-c3cccs3)cc(C(F)(F)F)c12	-1	-12	-15	4.8*	-3	4
CCN(c1ccccc1C)S(=O)(=O)c1nnc(NC(=O)c2ccco2)s1	0	1	6	3	-3	.
CCSc1nnc(NC(=O)c2cccs2)s1	0	2	-6	5.2*	-3	3
CCn1c(C)cc2c(c1=O)C(c1ccncc1)C(C#N)=C(N)O2 (centres undefined)	-1	-8	15	1	0	.
CCOC(=O)CNC(=O)/C=C/c1ccc2c(c1)OCO2	-1	6	11	4	-13	.
CCOC(=O)/C(C#N)=C1\C=CN(C)C(C)=N1	0	-4	7	6.0*	-13	4
COC(=O)C1C(O)=C(C=Nc2ccccc2)C(=O)CC1(C)C (centres undefined)	0	4	6	4	-1	.
Fc1cccc(/C=N/Nc2ncnc3nc[nH]c23)c1	-1	3	7	5.2*	-4	4
O=C(Nc1nc2c(Cl)cccc2s1)C1CC1	1	-8	4	0	-3	.
COc1ccc(/C=N/NC(=O)c2ccn[nH]2)cc1COc1ccc([N+](=O)[O-])c(C)c1	1	-6	3	2	-1	.
Nc1nc(-c2ccc([N+](=O)[O-])cc2)cs1	0	0	2	1	-2	.
O=C(N/N=C/c1cnc(N2CCOCC2)s1)c1ccccc1	0	-1	-1	5.2*	-7	5.1*
SMILES	TbMetRS inhib	procasp3 activ	procasp7 counter	MsrA inh	bovine MsrA act	MsrA conf
O=C(Nc1ccc(F)cc1)OC[C@@H]1CSCCS(=O)(=O)N1	.	.	.	1	.	.
c1ccc(-n2nnnc2-n2nnc3ccccc32)cc1	0	8	-2	23*	-4	22*
COC(=O)C1(C(=O)OC)C[C@H](c2cccs2)N(Cc2ccccc2OC)[C@@H]1c1ccc(F)cc1	-1	.	.	0	.	.
COc1ccc2[nH]c(=O)c(CN(CC3CCCO3)C(=O)Nc3ccc(F)cc3)cc2c1 (centres undefined)	0	.	.	0	1	.
C(=N\Nc1nc2ccccc2[nH]1)/c1cccc2cccnc12	3	-7	3	1	-3	.
COc1ccc(/C=C/C(=O)c2c(O)ccc3c(C)cc(=O)oc23)cc1	0	1	9	5.4*	-5	5.1*
N#C/C(=C\C=C\c1ccccc1)C(=O)NCc1cccnc1	-1	2	9	7.6*	-4	6.8*
O=C(Nc1ccccc1)C1=C[C@H](c2ccccc2)C[C@H](OCCCCO)O1	0	11	-3	1	2	.
O=C(NCc1ccccc1)C1=C[C@H](c2ccc(Br)cc2)C[C@H](OCCCCO)O1	0	1	4	0	-3	.
CSC[C@H]1CN(c2ccc(Br)cc2)C(=O)[C@@H]1CC(=O)Nc1ccc(Br)cc1	5	.	.	0	-3	.
COc1cc2c(cc1OC)[C@](C)(c1ccccc1)C[C@@H]2NCC=C(C)C	.	.	.	-1	.	.
CCOc1ccc(-c2nnn(CC(=O)N3CCCC(C)C3)n2)cc1 (centres undefined)	0	3	-11	0	0	.
COc1ccc(S(=O)(=O)N2CCCOC2CNC(=O)C(=O)NCc2ccncc2)cc1 (centres undefined)	0	-3	7	0	0	.
O=C1N(Cc2cccc(Cl)c2)C[C@@H]2C[C@@H](c3cccc4ncccc34)N3CCC[C@@]123	0	2	7	-2	-4	.
COc1ccc(OC)c(/C=N\NC(=O)c2c(C)nc3cc(C)ccn23)c1	3	-19	-16	3	-1	.
Cn1c(C(=O)O)cc2c(=O)n3ccccc3nc21	-1	-2	-1	5.3*	-8	2
COC(=O)[C@]12C[C@H](CC(=O)NCCCCc3ccccc3)C(=O)N(Cc3ccccc3)C1=C[C@H](C1CCCC1)O[C@@H]2C	.	.	.	0	.	.
CC(C)c1[nH]nc2c1C(c1ccc(Br)cc1)NC2=O (centres undefined)	.	.	.	-1	.	.
C/C(=N\N=C1\NC(=O)C(CC(=O)Nc2ccc(Cl)cc2)S1)c1ccco1 (centres undefined)	0	-2	9	4.8*	-5	4.8*
O=C(N/C(=C/c1ccc([N+](=O)[O-])cc1)C(=O)N1CCOCC1)c1ccco1	0	4	0	4.9*	-5	4
C=CCN1N=C(/C=C/c2ccc(OC)cc2)CCC1=O	0	9	-2	7.8*	-2	4.6*
COC(=O)C1=C(C(=O)OC)C2CCCC1C1N=NN(c3ccccc3)C21 (centres undefined)	.	.	.	0	.	.
CC(NC(=O)c1ccc(=O)oc1)c1ccccc1 (centres undefined)	-1	3	2	7.2*	-5	7.4*
COc1cc(C)nc(N(Cc2ccccc2)S(=O)(=O)c2ccccc2)n1	-1	4	-8	5.6*	-13	1
Cc1ccc(C2=CC(=O)C[C@H](c3ccc4c(c3)OCO4)C2)cc1	0	9	4	-1	-5	.
COc1cc(OC)c(N(C)S(=O)(=O)c2cccc(C(=O)OCC(=O)c3c[nH]c4ccccc34)c2)cc1Cl	-1	0	3	1	-5	.
Cc1cc(N/C=C/C(=O)c2cccc3ccccc23)no1	0	-2	0	4.7*	-4	2
COCCn1c(=NC(=O)c2ccc3c(c2)OCCO3)sc2cc(S(N)(=O)=O)ccc21	-1	7	6	6.2*	-15	3
O=C1/C(=C/c2ccc(C(=O)O)cc2)CCC/C1=C\c1ccc(C(=O)O)cc1	0	7	1	8.8*	-5	6.6*
N#Cc1cn(-c2ccccc2)nc1-c1ccc2c(c1)OCCO2	0	7	-1	0	0	.
